Reference: ChEMBL document CHEMBL4038317, “Discovery of a Benzamide Derivative That Protects Pancreatic β-Cells against Endoplasmic Reticulum Stress” (J Med Chem, 2017)
Activity calls are given as the source filed them. No cut-off for these calls is given here.

Key:
[1] = biological target: T1, Eukaryotic translation initiation factor 2-alpha kinase 3 (Rattus norvegicus) (UniProt Q9Z1Z1); assay: Inhibition of PERK activation in rat INS-1 cells assessed as suppression of tunicamycin-induced increase in ATF4 mRNA levels up to 10 uM after 8 hrs by qRT-PCR analysis; assay type: cell-based
T1 sequence (whole entry): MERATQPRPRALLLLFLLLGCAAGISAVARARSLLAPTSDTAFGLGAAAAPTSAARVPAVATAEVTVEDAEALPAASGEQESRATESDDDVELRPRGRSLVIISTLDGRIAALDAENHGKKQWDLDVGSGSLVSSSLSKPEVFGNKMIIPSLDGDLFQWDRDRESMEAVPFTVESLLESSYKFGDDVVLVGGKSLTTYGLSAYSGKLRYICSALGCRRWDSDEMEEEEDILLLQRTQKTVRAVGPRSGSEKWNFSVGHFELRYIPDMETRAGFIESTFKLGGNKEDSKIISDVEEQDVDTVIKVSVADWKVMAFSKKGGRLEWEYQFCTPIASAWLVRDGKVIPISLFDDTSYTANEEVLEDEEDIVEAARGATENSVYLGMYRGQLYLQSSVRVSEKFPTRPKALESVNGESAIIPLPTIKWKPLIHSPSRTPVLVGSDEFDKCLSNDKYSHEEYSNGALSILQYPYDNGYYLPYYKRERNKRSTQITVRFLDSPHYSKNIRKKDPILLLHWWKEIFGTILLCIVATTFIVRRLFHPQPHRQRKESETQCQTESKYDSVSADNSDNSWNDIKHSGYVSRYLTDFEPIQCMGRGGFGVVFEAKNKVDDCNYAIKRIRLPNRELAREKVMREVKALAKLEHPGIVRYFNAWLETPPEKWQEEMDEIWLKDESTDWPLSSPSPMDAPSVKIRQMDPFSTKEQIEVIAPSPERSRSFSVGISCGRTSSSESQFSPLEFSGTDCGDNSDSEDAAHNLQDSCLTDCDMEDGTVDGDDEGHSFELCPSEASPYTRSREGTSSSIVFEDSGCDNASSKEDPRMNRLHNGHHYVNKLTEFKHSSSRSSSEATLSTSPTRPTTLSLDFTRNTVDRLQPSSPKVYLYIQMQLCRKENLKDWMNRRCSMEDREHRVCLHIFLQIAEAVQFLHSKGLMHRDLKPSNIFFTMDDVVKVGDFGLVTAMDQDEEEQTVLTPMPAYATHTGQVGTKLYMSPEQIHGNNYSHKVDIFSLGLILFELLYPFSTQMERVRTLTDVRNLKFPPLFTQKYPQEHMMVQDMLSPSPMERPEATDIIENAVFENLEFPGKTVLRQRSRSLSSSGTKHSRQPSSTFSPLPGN
Summary of the method: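 INS-1 cells, 4×10^5 per well, were exposed to tunicamycin 0.1 μg/mL with compound or DMSO for 8 h. qRT-PCR for ATF4, CHOP, Bip, GRP94, or spliced XBP1 using splicing-specific primers. Values were normalized to cyclophilin A by ΔΔCt and given as fold over untreated control. Triplicate wells, 3 independent experiments.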

[2] = biological target: T1, Eukaryotic translation initiation factor 2-alpha kinase 3 (Rattus norvegicus); assay: Inhibition of tunicamycin ER stress-induced PERK activation in rat INS-1 cells assessed as suppression of tunicamycin-induced increase in CHOP protein levels up to 10 uM after 8 hrs by Western blot analysis; assay type: cell-based
Summary of the method: (§1)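 INS-1 cells were exposed to tunicamycin 0.1 μg/mL with compound or DMSO for 8 h. Lysates were immunoblotted for ATF4 and CHOP (1:1000). Bands were quantified by densitometry and normalized to α-tubulin; 3 independent experiments.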

Beta-TC6 = assay: Cytotoxicity against mouse BetaTC6 cells assessed as reduction in cell viability up to 40 uM after 3 days by CellTiter-Glo assay; assay type: cell-based; settings: beta-tc6, 72 h
INS1 [3] = assay: Cytoprotective activity against tunicamycin ER stress-induced apoptosis in rat INS-1 cells assessed as TUNEL positive cells at 0.1 to 1 uM after 24 hrs by TUNEL/DAPI-based microscopic analysis (reference value: 7%); assay type: functional
Mus musculus [4] = assay: Antidiabetic activity in STZ-induced diabetic C57BL/6 mouse model assessed as total pancreatic islet beta-cell area at 5 mg/kg, ip administrated qd with streptozotocin for 5 days followed by compound administration alone for 2 more weeks by DAPI-staining based confocal microscopic analysis (reference value: 30.2 +/- 7.9%); assay type: functional
Summary of the method: (§2)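 At the end of treatment in the STZ mouse model, pancreases were formalin-fixed, paraffin-embedded and serially sectioned at 100 μm intervals. Six sections were stained for insulin and glucagon with DAPI counterstain and imaged by confocal microscopy. Insulin-positive cells demarcated islets; total islet area per section and cells per islet were quantified.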

[5] = biological target: T1, Eukaryotic translation initiation factor 2-alpha kinase 3 (Rattus norvegicus); assay: Inhibition of tunicamycin ER stress-induced PERK activation in rat INS-1 cells assessed as suppression of tunicamycin-induced increase in ATF4 protein levels up to 10 uM after 8 hrs by Western blot analysis; assay type: cell-based; summary of the method: as §1
Mus musculus [6] = assay: Antidiabetic activity in STZ-induced diabetic C57BL/6 mouse model assessed as decrease in blood glucose level at 5 mg/kg, ip administrated qd with streptozotocin for 5 days followed by compound administration alone for 2 more weeks; assay type: functional, organism-based; settings: TDE = time-dependent effect
INS1 [7] = assay: Cytoprotective activity in rat INS-1 cells assessed as protection against tunicamycin-induced ER stress-mediated reduction in cell viability after 3 days by CellTiter-Glo assay relative tunicamycin; assay type: functional; settings: INS1, 72 h
Summary of the method: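 INS-1 cells, 3×10^3 per well, were co-treated with tunicamycin 0.1 μg/mL and compound for 72 h. Viability was read as intracellular ATP by luminescence and expressed as fold of no-tunicamycin cells. EC50 and maximum activity were taken as the increase in viability versus tunicamycin alone. Triplicate wells, three independent experiments.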

Mus musculus [8] = assay: Toxicity in STZ-induced diabetic C57BL/6 mouse model assessed as effect on alpha-cells at 5 mg/kg, ip administrated qd with streptozotocin for 5 days followed by compound administration alone for 2 more weeks by DAPI-staining based confocal microscopic analysis; assay type: organism-based; settings: in vivo, 120 h; summary of the method: as §2
INS1 [9] = assay: Cytoprotective activity against tunicamycin ER stress-induced apoptosis in rat INS-1 cells assessed as viable cells at 0.1 uM after 48 hrs by phase contrast microscopic analysis; assay type: functional, cell-based
Summary of the method: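 INS-1 cells were exposed to tunicamycin 0.1 μg/mL with compound (0.1 μM) or DMSO for 48 h. Live-cell phase-contrast images were taken at 10×; 3 independent experiments.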

INS1 [10] = assay: Cytoprotective activity in rat INS-1 cells assessed as protection against tunicamycin-induced ER stress-mediated reduction in cell viability after 3 days by CellTiter-Glo assay; settings: INS1, 72 h
INS1 [11] = assay: Protection against tunicamycin ER stress-induced suppression of PDX1 mRNA expression in rat INS-1 cells up to 1 uM after 24 hrs by qRT-PCR analysis; assay type: functional, cell-based
Summary of the method: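 INS-1 cells were exposed to tunicamycin 0.1 μg/mL with compound or DMSO for 24 h. INS1, INS2, PDX1 and MafA mRNA were measured by qRT-PCR and normalized to cyclophilin A by the comparative Ct method. Triplicate wells, 3 independent experiments.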

INS1 [12] = assay: Protection against tunicamycin ER stress-induced suppression of glucose-stimulated insulin secretion in rat INS-1 cells after 24 hrs by ELISA; assay type: functional, cell-based
Summary of the method: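 INS-1 cells were given tunicamycin 0.1 μg/mL and compound for 24 h, preincubated 1 h in KRBH (pH 7.4, 2% BSA) with 2.5 mM glucose, then given 1 h at low or high glucose. Secreted insulin was measured by ELISA and corrected for total protein (Bradford). Triplicate wells, three independent experiments.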

inhibition [1]: Active
inhibition [2]: Active
inhibition [5]: Active
Structure (SMILES): O=C(NCc1ccc(C(F)(F)F)cc1)c1cccc(CN2CCCCC2)c1
Activity (Beta-TC6): Non-Toxic
Activity (INS1 [3]): 0.5%
Activity (Mus musculus [4]): 67.4%
Activity (Mus musculus [6]): Tde
Emax (INS1 [7]): 97%
Activity (Mus musculus [8]): Non-Toxic
Activity (INS1 [9]): Active
EC50 (INS1 [10]): 30 nM
Activity (INS1 [11]): Active
Activity (INS1 [12]): Active
